{"data": "Measurements collected from several papers", "target": "Aurora kinase A (AURKA, Homo sapiens, UniProt O14965)", "Residues used in one study (O14965 1-403)": "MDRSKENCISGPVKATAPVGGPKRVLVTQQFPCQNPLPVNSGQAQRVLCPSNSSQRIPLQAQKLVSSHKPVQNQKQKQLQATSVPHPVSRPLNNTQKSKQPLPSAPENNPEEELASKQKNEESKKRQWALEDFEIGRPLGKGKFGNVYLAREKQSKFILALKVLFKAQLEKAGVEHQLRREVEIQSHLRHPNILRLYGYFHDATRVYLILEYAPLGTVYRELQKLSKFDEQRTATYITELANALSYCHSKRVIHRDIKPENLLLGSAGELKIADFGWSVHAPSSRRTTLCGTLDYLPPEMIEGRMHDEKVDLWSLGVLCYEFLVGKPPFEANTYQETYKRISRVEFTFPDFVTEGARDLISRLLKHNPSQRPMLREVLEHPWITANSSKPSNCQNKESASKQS"}
{"SMILES": "CNC(=O)[C@@H]1CC[C@@H](n2c(-c3ccc4cnccc4c3)nc3ccc(C(=O)NCc4cccc(C(N)=O)c4)cc32)C1", "effect on": "binding", "method": "competition with immobilised ligand", "concentration": "1 µM", "remaining binding [%]": 100}
{"SMILES": "C[C@H](c1ccc(F)cc1)N(Cc1cccc(C(=O)O)c1)C(=O)c1cnc2ccccc2c1", "effect on": "cell-free assay", "method": "competition with immobilised ligand", "concentration": "1 µM", "remaining binding [%]": 100}
{"SMILES": "c1cnn2ncc(-c3ccnc(N4CCC45COC5)n3)c2c1", "effect on": "binding", "concentration": "1 µM", "remaining binding [%]": 90}
{"SMILES": "FC(F)(F)c1ccc2c(c1)nc(-c1cccnc1)n2C1CC1", "effect on": "cell-free assay", "method": "competition with immobilised ligand", "concentration": "1 µM", "remaining binding [%]": 98}
{"SMILES": "C[C@@H]1CCN(c2nccc(-c3cnn4ncccc34)n2)C1", "effect on": "binding", "concentration": "1 µM", "remaining binding [%]": 92}
{"SMILES": "C[C@@H](c1ccc(-n2cnc3c(N)ncnc32)cc1)N1CCc2nn(C)c(Cc3ccccc3)c2C1=O", "effect on": "binding", "method": "competition with immobilised ligand", "concentration": "0.1 µM", "remaining binding [%]": 73}
{"SMILES": "F[C@@H]1CCN(c2nccc(-c3cnn4ncccc34)n2)C1", "effect on": "binding", "concentration": "1 µM", "remaining binding [%]": 91}
{"SMILES": "Cc1cnc(Nc2ccc(C(=O)N3CCC(N4CCCC4)CC3)cc2)nc1-c1cc2ccccc2s1", "effect on": "binding", "method": "competition with immobilised ligand", "concentration": "1 µM", "remaining binding [%]": 2}
{"SMILES": "Nc1ncc2c(n1)-c1c([nH]c3ccc(C#CC4CC4)cc13)CCCC2", "effect on": "binding", "method": "competition with immobilised ligand", "concentration": "1 µM", "remaining binding [%]": 80}
{"SMILES": "O=C(Nc1cccnn1)N1CC(C/C=C/c2cncc(Oc3ccc(C(F)(F)F)cn3)n2)C1", "effect on": "cell-free assay", "method": "competition with immobilised ligand", "concentration": "1 µM", "remaining binding [%]": 100}
{"SMILES": "O=C(c1ccc(Nc2nccc(-c3cc4ccccc4s3)n2)cc1)N1CCC(N2CCCC2)CC1", "effect on": "binding", "method": "competition with immobilised ligand", "concentration": "1 µM", "remaining binding [%]": 33}
{"SMILES": "CC(C)(C)c1ccc(-c2nc(CBr)nn2-c2cccc(O)c2)cc1", "effect on": "cell-free assay", "method": "competition with immobilised ligand", "concentration": "10 µM", "remaining binding [%]": 91}
{"SMILES": "O=C(NS(=O)(=O)c1ccc(NCC2CCOCC2)c([N+](=O)[O-])c1)c1ccc(N2CCN(Cc3ccc(C(F)(F)F)cc3-c3ccc(Cl)cc3)CC2)cc1Oc1cnc2[nH]ccc2c1", "effect on": "cell-free assay", "method": "competition with immobilised ligand", "concentration": "1 µM", "remaining binding [%]": 96}
{"SMILES": "COc1ncc2cc3ccccc3nc2c1C#N", "effect on": "cell-free assay", "method": "competition with immobilised ligand", "concentration": "5 µM", "remaining binding [%]": 100}
{"SMILES": "COc1ccnn2ncc(-c3ccnc(N(C)C)n3)c12", "effect on": "binding", "concentration": "1 µM", "remaining binding [%]": 93}
{"SMILES": "CSc1cccnc1N1CCN(Cc2nc3ccccc3[nH]2)CC1", "effect on": "cell-free assay", "method": "competition with immobilised ligand", "concentration": "1 µM", "remaining binding [%]": 74}
{"SMILES": "COc1cnc(Nc2cccc(S(N)(=O)=O)c2)nc1N1CCN(c2ccccc2)C(=O)C1", "effect on": "binding", "method": "competition with immobilised ligand", "concentration": "1 µM", "remaining binding [%]": 80}
{"SMILES": "COc1cc(C(=O)N2CCC(N3CCN(C)CC3)CC2)ccc1Nc1ncc2c(n1)N(C)c1ccccc1C(=O)N2C", "effect on": "binding", "method": "competition with immobilised ligand", "concentration": "10 µM", "remaining binding [%]": 1.2}
{"SMILES": "O=C(Nc1c[nH]nc1C(=O)NC1CCNCC1)c1cc(F)cc(F)c1", "effect on": "binding", "method": "competition with immobilised ligand", "concentration": "1 µM", "remaining binding [%]": 100}
{"SMILES": "CCN1CCN(Cc2ccc(C(=O)Nc3ccc(C)c(Oc4ccc5c(c4)CC(=O)N5)c3)cc2C(F)(F)F)CC1", "effect on": "binding", "method": "competition with immobilised ligand", "concentration": "1 µM", "remaining binding [%]": 100}
{"SMILES": "COCCOc1nc(-c2ccc(Cl)nc2)nc2c1CN(C(=O)c1ncn3ccccc13)CC2", "effect on": "cell-free assay", "method": "competition with immobilised ligand", "concentration": "0.1 µM", "remaining binding [%]": 81}
{"SMILES": "O=C(NCCCN1CCOCC1)c1ccc(Nc2nccc(-c3cc4ccccc4s3)n2)cc1", "effect on": "binding", "method": "competition with immobilised ligand", "concentration": "1 µM", "remaining binding [%]": 55}
{"SMILES": "N[C@H]1CCN(c2nccc(-c3cnn4ncccc34)n2)C1", "effect on": "binding", "concentration": "1 µM", "remaining binding [%]": 97}
{"SMILES": "C[C@@H]1CN(c2ccc3ncc(-c4ccc5[nH]nc(C6CC6)c5c4)n3n2)C[C@H](C)O1", "effect on": "binding", "method": "competition with immobilised ligand", "concentration": "0.5 µM", "remaining binding [%]": 85}
{"SMILES": "CN(C(=O)c1ccccc1)c1cc(N(C)c2ccc3c(c2)CCc2ccc(C(=O)NCCN4CCOCC4)cc2C3=O)ccc1F", "effect on": "cell-free assay", "method": "competition with immobilised ligand", "concentration": "1 µM", "remaining binding [%]": 100}
{"SMILES": "CN(C)c1nccc(-c2cnc3ncccn23)n1", "effect on": "binding", "concentration": "1 µM", "remaining binding [%]": 49}
